Source: ChEMBL document CHEMBL1275389, “In vivo characterization of a dual adenosine A2A/A1 receptor antagonist in animal models of Parkinson's disease” (J Med Chem, 2010)
Calls of active or inactive are those of the source. The calls are words filed in the database; no cut-off is given here.

What was measured:
[1] = system: Mus musculus; assay: Reversal of haloperidol-induced catalepsy in BALB/c mouse at 1 mg/kg, po administered 30 mins after haloperidol challenge measured for 60 seconds after 4 hrs; format: functional, organism-based; design: dose 1 mg/kg
Method in brief: (§1)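 Fasted male BALB/c mice received haloperidol (1 mg/kg sc) and were then dosed orally with test compound (0, 1, 3 mg/kg in 0.5% methylcellulose), reference A2A antagonist (5 mg/kg) or vehicle. Bar catalepsy (max 60 s) was measured repeatedly at 15 min, 1 h, 2 h and 4 h after dosing. Mean ± SEM, n = 12; Dunnett's test.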

[2] = system: Mus musculus; assay: Reversal of haloperidol-induced catalepsy in po dosed BALB/c mouse administered 30 mins after haloperidol challenge measured for 60 seconds after 1 hr; format: functional
Method in brief: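 Fasted male BALB/c mice (18-23 g) received haloperidol 1 mg/kg sc (in 0.3% tartaric acid/0.9% saline). Test compound was given orally in 0.5% methylcellulose (0.01-10 mg/kg) 30 min later. L-DOPA 300 mg/kg plus carbidopa 75 mg/kg served as positive control. Groups were randomized and testing was blind. At 1 h, forepaws were placed on a bar 3.5 cm high and time on the bar was recorded (max 60 s). n = 9-11; Dunnett's test.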

[3] = system: Mus musculus; assay: Reversal of haloperidol-induced catalepsy in BALB/c mouse at 3 mg/kg, po administered 30 mins after haloperidol challenge measured for 60 seconds after 4 hrs; format: functional, organism-based; design: dose 3 mg/kg; method in brief: as §1
[4] = system: Callithrix jacchus; assay: Inhibition of MPTP-induced motor disabilities in Callithrix jacchus at 12 mg/kg, po measured every 5 mins […]; format: functional, organism-based; design: dose 12 mg/kg
Method in brief: (§2)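 MPTP-treated marmosets were dosed orally with vehicle, L-DOPA (12 mg/kg) or test compound (0.1/0.3, 1.0, 10, 50 mg/kg). Parkinsonian motor disability was scored out to 6 h. Eight animals per group. Analysis used a Friedman nonparametric repeated-measures ANOVA with Dunn's test.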

[5] = system: Callithrix jacchus; assay: Toxicity in Callithrix jacchus assessed as induction of dyskinesia at 12 mg/kg, po measured for 10 mins every 30 mins […]; format: organism-based; design: dose 12 mg/kg, route oral; settings: marmoset, in vivo
Method in brief: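 MPTP-treated marmosets received vehicle, L-DOPA (12 mg/kg po) or oral test compound (0.1, 1.0, 10, 50 mg/kg). Dyskinesias (involuntary movements) were scored out to 4 h. Eight animals per group. Analysis used a Friedman test followed by Dunn's comparison.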

[6] = Cmax in BALB/c mouse plasma at 10 mg/kg, po; format: ADME, organism-based; design: dose 10 mg/kg, route oral
Method in brief: (§3)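 Fasted male BALB/c mice received one oral dose of 10 mg/kg as a solution in 0.5% methylcellulose. For bioavailability, a separate iv dose of 2 mg/kg was given in 10% solutol. Discrete blood samples were taken by cardiac puncture from 3–4 animals per time point. Plasma was acetonitrile-precipitated and measured by LC-MS/MS (LOQ 0.7-2 ng/mL). Parameters came from noncompartmental analysis.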

[7] = Oral bioavailability in BALB/c mouse at 10 mg/kg; format: ADME, organism-based; settings: in vivo; method in brief: as §3
[8] = Cmax in cynomolgus monkey plasma at 10 mg/kg, po; format: ADME, organism-based, Macaca fascicularis; design: dose 10 mg/kg, route oral
Method in brief: (§4)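 Fasted male and female cynomolgus monkeys received one oral dose of 10 mg/kg as a solution in 0.5% methylcellulose. For bioavailability, a separate iv dose of 1 mg/kg was given in 10% solutol. Serial blood was drawn by venipuncture. Plasma was acetonitrile-precipitated and measured by LC-MS/MS (LOQ 0.7-2 ng/mL). Noncompartmental analysis was applied to individual plasma concentrations.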

[9] = Cmax in Sprague-Dawley rat plasma at 10 mg/kg, po; format: ADME, organism-based; design: dose 10 mg/kg, route oral
Method in brief: as §3, with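 “Sprague-Dawley rats” for “BALB/c mice”, “orbital sinus” for “cardiac”, “rats” for “animals”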

[10] = system: Rattus norvegicus; assay: Potentiation of L-dopa-induced rotational behavior in unilaterally 6-hydroxydopamine-lesioned po dosed Sprague-Dawley rat pretreated 30 mins before L-dopa challenge measured for 120 mins in presence of carbidopa; format: functional, organism-based
Method in brief: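 6-OHDA (12 μg) was microinjected unilaterally into the medial forebrain bundle. Six weeks later rats got L-DOPA (10 mg/kg po, with carbidopa 2.5 mg/kg sc) alone or together with oral test compound (0.1, 1.0, 3.0, 10 mg/kg). Contralateral 360° turns were counted by an optical sensor during the 2 h before and after L-DOPA. Mean ± SEM, n = 16 rats; Tukey's test versus L-DOPA + vehicle.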

[11] = system: Mus musculus; assay: Reversal of reserpine-induced akinesia in po dosed CF1 mouse administered 18 hrs after reserpine challenge measured for 30 mins after 60 mins; settings: read-out: MED
[12] = system: Mus musculus; assay: Reversal of reserpine-induced akinesia in CF1 mouse at 30 mg/kg, po administered 18 hrs after reserpine challenge measured for 30 mins after 60 mins
[13] = Half life in Sprague-Dawley rat at 10 mg/kg, po; format: ADME, organism-based; design: dose 10 mg/kg, route oral; settings: in vivo
Method in brief: as §3, with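 “Sprague-Dawley rats” for “BALB/c mice”, “orbital sinus” for “cardiac”, “rats” for “animals”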

[14] = system: Rattus norvegicus; assay: Reversal of haloperidol-induced catalepsy in Sprague-Dawley rat at 1 mg/kg, po administered 30 mins after haloperidol challenge measured for 180 seconds after 4 hrs; format: functional, organism-based; design: dose 1 mg/kg
Method in brief: (§5)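 Haloperidol-treated rats (1 mg/kg sc) were dosed orally with test compound (0, 1, 10 mg/kg) or L-DOPA 200 mg/kg plus benserazide 50 mg/kg. Time to descend from the bar (max 180 s) was measured at 15 min, 1 h, 2 h and 4 h after dosing. n = 10 rats; Dunnett's test versus haloperidol + vehicle.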

[15] = Cmax in Sprague-Dawley rat brain at 10 mg/kg, po; format: ADME, organism-based; design: dose 10 mg/kg, route oral
Method in brief: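 Tissue distribution study: fasted male Sprague-Dawley rats were given 10 mg/kg orally in 0.5% methylcellulose. Four rats per time point were euthanized to collect brain. Brains were weighed, homogenized in methanol, and the extract evaporated and reconstituted in mobile phase for LC-MS/MS.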

[16] = Oral bioavailability in cynomolgus monkey at 10 mg/kg; format: ADME, organism-based, Macaca fascicularis; settings: in vivo; method in brief: as §4
[17] = system: Mus musculus; assay: Reversal of reserpine-induced akinesia in CF1 mouse at 1 mg/kg, po administered 18 hrs before reserpine challenge measured for 30 mins after 60 mins; format: functional, organism-based; design: dose 1 mg/kg; settings: in the assay text read “18 hrs after reserpine challenge” for “18 hrs before reserpine challenge”
Method in brief: (§6)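 Mice were pretreated with reserpine (0.6 mg/kg sc) 18 h before testing. They were dosed orally with test compound (0.10, 1.0, 10.0, 30.0 mg/kg) or vehicle. Locomotion was recorded 60 min after dosing as total distance traveled (cm) over a 30 min period. Mean ± SEM, n = 10-12 per group; Hochberg test versus reserpine + vehicle.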

[18] = Oral bioavailability in Sprague-Dawley rat at 10 mg/kg; format: ADME, organism-based; settings: in vivo
Method in brief: as §3, with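 “Sprague-Dawley rats” for “BALB/c mice”, “orbital sinus” for “cardiac”, “rats” for “animals”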

[19] = Half life in cynomolgus monkey at 10 mg/kg, po; format: ADME, organism-based, Macaca fascicularis; design: dose 10 mg/kg, route oral; settings: in vivo; method in brief: as §4
[20] = target: T1, Adenosine receptor A1 (Homo sapiens, UniProt P30542); assay: Antagonist activity at adenosine A1 receptor; format: functional
T1 sequence (P30542 whole entry): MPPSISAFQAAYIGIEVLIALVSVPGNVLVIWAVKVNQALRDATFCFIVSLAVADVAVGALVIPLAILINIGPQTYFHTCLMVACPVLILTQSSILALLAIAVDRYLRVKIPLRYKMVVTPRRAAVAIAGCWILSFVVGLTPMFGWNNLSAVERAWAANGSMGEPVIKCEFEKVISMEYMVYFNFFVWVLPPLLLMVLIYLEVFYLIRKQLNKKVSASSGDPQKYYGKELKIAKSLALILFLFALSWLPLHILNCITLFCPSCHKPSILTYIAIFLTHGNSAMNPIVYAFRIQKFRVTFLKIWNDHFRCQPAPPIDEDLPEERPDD

[21] = system: Rattus norvegicus; assay: Inhibition of 6-hydroxydopamine-induced rotational behavior in Sprague-Dawley rat at 0.1 to 10 mg/kg, po measured for 120 mins; format: functional; settings: 2 h, dose mg/kg 0.1-10, read-out: MED
Method in brief: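 Rats received 6-OHDA (12 μg) unilaterally into the medial forebrain bundle. Six weeks later they were dosed orally with test compound alone (0.1, 1.0, 3.0, 10 mg/kg). Rotation was tracked by an optical sensor tethered to an automated system, with one count per 360° turn. Readout was mean ± SEM total contralateral rotations over 2 h, n = 16 per group.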

[22] = target: Adenosine receptor A2a (Homo sapiens, UniProt P29274); assay: Antagonist activity at adenosine A2A receptor; format: functional
Adenosine receptor A2a, sequence (P29274 whole entry): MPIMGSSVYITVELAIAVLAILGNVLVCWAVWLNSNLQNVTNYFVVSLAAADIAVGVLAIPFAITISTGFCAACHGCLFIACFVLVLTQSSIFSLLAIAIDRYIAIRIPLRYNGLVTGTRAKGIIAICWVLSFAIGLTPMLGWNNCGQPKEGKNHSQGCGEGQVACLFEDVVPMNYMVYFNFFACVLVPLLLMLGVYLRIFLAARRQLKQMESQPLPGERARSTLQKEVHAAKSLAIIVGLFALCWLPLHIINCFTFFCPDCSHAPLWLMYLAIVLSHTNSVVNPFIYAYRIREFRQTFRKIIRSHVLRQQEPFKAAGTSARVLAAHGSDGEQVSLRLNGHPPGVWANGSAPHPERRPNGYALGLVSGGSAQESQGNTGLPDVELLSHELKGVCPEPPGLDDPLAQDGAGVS

[23] = system: Rattus norvegicus; assay: Reversal of haloperidol-induced catalepsy in po dosed Sprague-Dawley rat administered 30 mins after haloperidol challenge measured for 180 seconds after 1 hr; format: functional
Method in brief: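 Sprague-Dawley rats received haloperidol (1 mg/kg sc). Oral test compound (0.01-30.0 mg/kg), L-DOPA/carbidopa (200:50 mg/kg) or vehicle followed, as in the mouse protocol. Time to descend from the bar was recorded (max 180 s). Mean ± SEM, n = 10-16 rats per group.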

[24] = system: Callithrix jacchus; assay: Inhibition of MPTP-induced motor disabilities in Callithrix jacchus at 10 mg/kg, po measured every 5 mins for 6 hrs; format: functional, organism-based; design: dose 10 mg/kg; method in brief: as §2
[25] = Ratio of drug level in brain to plasma in Sprague-Dawley rat at 10 mg/kg, po; format: ADME, organism-based; design: dose 10 mg/kg, route oral
Method in brief: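 Fasted male Sprague-Dawley rats were given 10 mg/kg orally as a solution in 0.5% methylcellulose. At each time point four rats were euthanized for blood, plasma and brain. Brain was homogenized in methanol, and the extract was dried and reconstituted in mobile phase. Plasma was precipitated with acetonitrile. Both were quantified by LC-MS/MS.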

[26] = system: Mus musculus; assay: Reversal of reserpine-induced akinesia in CF1 mouse at 10 mg/kg, po administered 18 hrs before reserpine challenge measured for 30 mins after 60 mins; format: functional, organism-based; design: dose 10 mg/kg; settings: in the assay text read “18 hrs after reserpine challenge” for “18 hrs before reserpine challenge”; method in brief: as §6
[27] = system: Rattus norvegicus; assay: Reversal of haloperidol-induced catalepsy in Sprague-Dawley rat at 10 mg/kg, po administered 30 mins after haloperidol challenge measured for 180 seconds after 4 hrs; format: functional, organism-based; design: dose 10 mg/kg; method in brief: as §5
[28] = Half life in BALB/c mouse at 10 mg/kg, po; format: ADME, organism-based; design: dose 10 mg/kg, route oral; settings: in vivo; method in brief: as §3
[29] = system: Callithrix jacchus; assay: Inhibition of MPTP-induced motor disabilities in Callithrix jacchus at 50 mg/kg, po measured every 5 mins for 6 hrs; format: functional, organism-based; design: dose 50 mg/kg; method in brief: as §2
[30] = system: Callithrix jacchus; assay: Inhibition of MPTP-induced motor disabilities in Callithrix jacchus at 1 mg/kg, po measured every 5 mins […]; format: functional, organism-based; design: dose 1 mg/kg; method in brief: as §2

CCn1c(=O)c2c(nc(/C=C/c3ccc(OC)c(OC)c3)n2C)n(CC)c1=O [ISTRADEFYLLINE]
Activity [1]: Active | MRC [2]: 1 mg/kg | ED50 ([2]; Mus musculus, BALB/c, po): 0.14 mg/kg | Activity [3]: Active

N[C@@H](Cc1ccc(O)c(O)c1)C(=O)O [LEVODOPA]
inhibition [4]: Active | Activity [5]: Toxic

Cl.Cl.Nc1nc(-c2ccccc2)c2c(n1)-c1cc(CN3CCCC3)ccc1C2=O
Cmax [6]: 655 nM | bioavailability [7]: 100% | Cmax [8]: 626 nM | Cmax [9]: 1260 nM | Activity [10]: Dose-dependent effect | minimal effective dose [11]: 1 mg/kg | Activity [12]: Active | half-life [13]: 1.6 h | Activity [14]: Active | Cmax [15]: 3550 nM | bioavailability [16]: 39% | Activity [17]: Active | bioavailability [18]: 64% | half-life [19]: 3.2 h | Activity [1]: Active | Ki [20]: 17 nM | minimal effective dose [21]: 1 mg/kg | Ki [22]: 4.1 nM | Activity [23]: Dose-dependent effect | ED50 [23]: 0.48 mg/kg | minimal effective dose ([23]; read-out: MED): 1 mg/kg | Activity [24]: Active | Kp [25]: 3 | Activity [26]: Active | Activity [27]: Active | half-life [28]: 0.8 h | Activity [2]: Dose-dependent effect | ED50 ([2]; Mus musculus, BALB/c, po): 0.17 mg/kg | minimal effective dose ([2]; Mus musculus, BALB/c, po, read-out: MED): 1 mg/kg | Activity [29]: Active | Activity [30]: Active | Activity [3]: Active
